Data reported in ChEMBL document CHEMBL3091377, “Small molecule fusion inhibitors: design, synthesis and biological evaluation of (Z)-3-(5-(3-benzyl-4-oxo-2-thioxothiazolidinylidene)methyl)-N-(3-carboxy-4-hydroxy)phenyl-2,5-dimethylpyrroles and related derivatives targeting HIV-1 gp41” (Bioorg Med Chem, 2013).
Active and inactive are the calls of the source. The calls are words filed in the database; no cut-off is given here.

How the values were obtained:
[1] = Selectivity index, ratio of CC50 for human MT2 cells to EC50 for HIV1 3B; type: toxicity, cell-based; details: read-out: Ratio CC50/EC50
Method in brief: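 Selectivity index calculated as CC50 (XTT, MT-2 cells, 4 days) divided by EC50 (p24 inhibition in HIV-1 IIIB-infected MT-2 cells).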

[2] = tested on: Human immunodeficiency virus 1; assay: Antiviral activity against enfuvirtide-resistant HIV-1 NL4-3 harboring gp41 (36G)V38A/N42D mutation infected in human MT2 cells assessed as inhibition of p24 antigen production after 4 days by ELISA; type: functional, organism-based
Method in brief: (§1)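 1 × 10^4 MT-2 cells infected with virus (100 TCID50) in RPMI 1640 with 10% serum, with or without compound at graded concentrations, overnight. Supernatant then replaced with compound-free medium. Day 4 supernatant lysed with 5% Triton X-100. p24 quantified by HIVIG-capture sandwich ELISA with recombinant p24 standard curve, A450. IC50 by CalcuSyn, triplicate, mean ± SD.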

[3] = tested on: Human immunodeficiency virus 1; assay: Antiviral activity against enfuvirtide-sensitive HIV-1 NL4-3 harboring gp41 (36G)N42S mutation infected in human MT2 cells assessed as inhibition of p24 antigen production after 4 days by ELISA; type: functional, organism-based; method in brief: as §1
[4] = tested on: Human immunodeficiency virus 1; assay: Antiviral activity against HIV1 3B infected in human MT2 cells assessed as inhibition of p24 antigen production after 4 days by ELISA; type: functional, organism-based; details: Human immunodeficiency virus 1, 3B, MT2, 96 h
Method in brief: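 MT-2 cells (1 × 10^4) infected with HIV-1 IIIB at 100 TCID50 in RPMI 1640 with 10% serum (printed "PBS"), compound at graded concentrations overnight. Supernatant then replaced with compound-free medium. Day 4: supernatant lysed in equal volume 5% Triton X-100, p24 quantified by sandwich ELISA against recombinant p24 standard curve. Triplicate; EC50 from percent inhibition.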

[5] = tested on: Human immunodeficiency virus 1; assay: Antiviral activity against enfuvirtide-resistant HIV-1 NL4-3 harboring gp41 (36G)V38A mutation infected in human MT2 cells assessed as inhibition of p24 antigen production after 4 days by ELISA; type: functional, organism-based; method in brief: as §1
[6] = tested on: Human immunodeficiency virus 1; assay: Antiviral activity against enfuvirtide-resistant HIV-1 NL4-3 harboring gp41 (36G)N42T/N43K mutation infected in human MT2 cells assessed as inhibition of p24 antigen production after 4 days by ELISA; type: functional, organism-based; method in brief: as §1
[7] = tested on: Human immunodeficiency virus 1; assay: Antiviral activity against enfuvirtide-resistant HIV-1 NL4-3 harboring gp41 (36G)V38E/N42S mutation infected in human MT2 cells assessed as inhibition of p24 antigen production after 4 days by ELISA; type: functional, organism-based; method in brief: as §1
[8] = Cytotoxicity against human MT2 cells after 4 days by XTT assay; type: cell-based
Method in brief: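 XTT assay on MT-2 cells (5 × 10^5/mL mixed with equal volume of compound at graded concentrations). Incubated 4 days, then XTT (1 mg/mL) containing 0.02 µM phenazine methosulphate added. A450 read after 4 h; CC50 calculated as concentration giving 50% cytotoxicity.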

[9] = (§2) Inhibition of HIV-1 gp41-mediated 6-helix bundle formation after 30 mins by sandwich ELISA; design: species or system Human immunodeficiency virus 1
Method in brief: (§3)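 Peptide N36 (2 µM) preincubated with compound at graded concentrations, 37 °C, 30 min. C34 (2 µM) then added and incubated a further 30 min at 37 °C. Mixture captured on wells coated with rabbit IgG against gp41 six-helix bundle (10 µg/mL); A450 read. Percent inhibition versus no-compound control; IC50 calculated; triplicate.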

[10] = tested on: Human immunodeficiency virus 1; assay: Antiviral activity against enfuvirtide-resistant HIV-1 NL4-3 harboring gp41 (36G)V38A/N42T mutation infected in human MT2 cells assessed as inhibition of p24 antigen production after 4 days by ELISA; type: functional, organism-based; method in brief: as §1
[11] = tested on: Human immunodeficiency virus 1; assay: Ratio of IC50 for enfuvirtide-resistant HIV-1 NL4-3 harboring gp41 (36G)V38A/N42T mutation to IC50 for enfuvirtide-sensitive HIV-1 NL4-3 harboring gp41 (36G)N42S mutation; type: functional
Method in brief: (§4)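 MT-2 cells (1 × 10^4) were infected overnight in RPMI 1640 with 100 TCID50 of the NL4-3 (36G) N42S or mutant strain, with graded compound. Medium was then replaced without compound. On day 4, supernatant was lysed in 5% Triton X-100 and p24 measured by HIVIG-capture ELISA (A450, recombinant p24 standard). IC50 was taken from triplicates, and the ratio was mutant IC50 over N42S IC50.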

[12] = tested on: Human immunodeficiency virus 1; assay: Ratio of IC50 for enfuvirtide-resistant HIV-1 NL4-3 harboring gp41 (36G)V38E/N42S mutation to IC50 for enfuvirtide-sensitive HIV-1 NL4-3 harboring gp41 (36G)N42S mutation; type: functional; method in brief: as §4
[13] = tested on: Human immunodeficiency virus 1; assay: Ratio of IC50 for enfuvirtide-resistant HIV-1 NL4-3 harboring gp41 (36G)V38A mutation to IC50 for enfuvirtide-sensitive HIV-1 NL4-3 harboring gp41 (36G)N42S mutation; type: functional; method in brief: as §4
[14] = tested on: Human immunodeficiency virus 1; assay: Ratio of IC50 for enfuvirtide-resistant HIV-1 NL4-3 harboring gp41 (36G)V38A/N42D mutation to IC50 for enfuvirtide-sensitive HIV-1 NL4-3 harboring gp41 (36G)N42S mutation; type: functional; method in brief: as §4
[15] = tested on: Human immunodeficiency virus 1; assay: Ratio of IC50 for enfuvirtide-resistant HIV-1 NL4-3 harboring gp41 (36G)N42T/N43K mutation to IC50 for enfuvirtide-sensitive HIV-1 NL4-3 harboring gp41 (36G)N42S mutation; type: functional; method in brief: as §4
[16] = tested on: Human immunodeficiency virus 1; assay: as §2; method in brief: as §3

| Compound | selectivity ratio [1] | EC50 [4] [µM] | CC50 at 96 h [8] [µM] | IC50 [9] [µM] | other results |
| --- | --- | --- | --- | --- | --- |
| COC(=O)c1ccc(CN2C(=O)/C(=C/c3cc(C)n(-c4ccc(O)c(C(=O)O)c4)c3C)SC2=S)cc1 | 24.6 | 1.5 | 36.9 | 1.8 | IC50 [2]: 2.2 µM; IC50 [3]: 2.01 µM; IC50 [5]: 4.85 µM; IC50 [6]: 2.3 µM; IC50 [7]: 2.75 µM; IC50 [10]: 1.67 µM |
| enfuvirtide |  |  |  |  | Ratio IC50 [11]: >20; IC50 [2]: 1.54 µM; Ratio IC50 [12]: >20; Ratio IC50 [13]: >20; IC50 [3]: 0.077 µM; IC50 [5]: > 2 µM; Ratio IC50 [14]: >20; IC50 [6]: > 2 µM; IC50 [7]: > 2 µM; Ratio IC50 [15]: >20; IC50 [10]: 1.66 µM |
| Cc1cc(/C=C2\SC(=S)N(Cc3ccc(C(F)(F)F)cc3)C2=O)c(C)n1-c1ccc(O)c(C(=O)O)c1 | 2.7 | 17.2 | 45.9 | 18.8 |  |
| Cc1cc(/C=C2\SC(=S)N(Cc3ccc(C(=O)O)cc3)C2=O)c(C)n1-c1ccc(O)c(C(=O)O)c1 | 14.7 | 7.1 | 105 | 68 |  |
| Cc1ccc(C)n1-c1ccc(O)c(C(=O)O)c1 | 191 | 0.7 |  | 37.4 |  |
| Cc1cc(/C=C2\SC(=S)N(Cc3ccccc3C(F)(F)F)C2=O)c(C)n1-c1ccc(O)c(C(=O)O)c1 | 1 | 29.1 | 28.8 | 22.6 |  |
| COC(=O)c1cccc(CN2C(=O)/C(=C/c3cc(C)n(-c4ccc(O)c(C(=O)O)c4)c3C)SC2=S)c1 | 128 | 0.3 | 38.5 | 1.8 | IC50 [2]: 0.725 µM; IC50 [3]: 2.22 µM; IC50 [5]: 1.74 µM; IC50 [6]: 2.02 µM; IC50 [7]: 3.37 µM; IC50 [10]: 2.82 µM |
| Cc1cc(/C=C2\SC(=S)N(Cc3ccccc3Br)C2=O)c(C)n1-c1ccc(O)c(C(=O)O)c1 | 0.6 | 41.1 | 25.7 |  |  |
| Cc1cc(/C=C2\SC(=S)N(Cc3cccc(C(=O)O)c3)C2=O)c(C)n1-c1ccc(O)c(C(=O)O)c1 | > 8.3 | 12.1 | > 100 | 20.8 |  |
| Cc1cc(/C=C2\SC(=S)N(Cc3ccc(C(C)(C)C)cc3)C2=O)c(C)n1-c1ccc(O)c(C(=O)O)c1 | 61.3 | 0.9 | 55.2 | 2.6 | IC50 [2]: 2.02 µM; IC50 [3]: 0.473 µM; IC50 [5]: 4.25 µM; IC50 [6]: 1.96 µM; IC50 [7]: 2.67 µM; IC50 [10]: 1.78 µM |
| Cc1cc(/C=C2\SC(=S)N(Cc3ccccc3)C2=O)c(C)n1-c1ccc(O)c(C(=O)O)c1 | 50.2 | 3.2 | 159 | 11.9 |  |
| Cc1cc(/C=C2\SC(=S)N(Cc3ccccc3)C2=O)c(C)n1-c1cccc(C(=O)O)c1 | 5.5 | 15.3 | 83.4 | 45.7 |  |
| Cc1cc(/C=C2\SC(=S)N(CCc3ccccc3)C2=O)c(C)n1-c1ccc(O)c(C(=O)O)c1 | 4.2 | 6.2 | 26 | 12.5 |  |
| Cc1cc(/C=C2\SC(=S)N(c3ccccc3)C2=O)c(C)n1-c1ccc(O)c(C(=O)O)c1 | > 2.8 | 35.6 | > 100 |  | inhibition [16]: inactive |
| Cc1cc(/C=C2\SC(=S)N(Cc3cccc(Br)c3)C2=O)c(C)n1-c1ccc(O)c(C(=O)O)c1 | 1.5 | 32.4 | 48.2 | 7.8 |  |
| Cc1cc(/C=C2\SC(=S)N(Cc3ccc(Br)cc3)C2=O)c(C)n1-c1ccc(O)c(C(=O)O)c1 | 2.2 | 42.7 | 94.4 | 10.3 |  |
| Cc1cc(/C=C2\SC(=S)N(Cc3cccc(C(F)(F)F)c3)C2=O)c(C)n1-c1ccc(O)c(C(=O)O)c1 | 6.7 | 3.9 | 26.3 | 9.2 |  |
| COc1cccc(CN2C(=O)/C(=C/c3cc(C)n(-c4ccc(O)c(C(=O)O)c4)c3C)SC2=S)c1 | 4.4 | 23.5 | 102 | 2.1 |  |
| COc1ccc(CN2C(=O)/C(=C/c3cc(C)n(-c4ccc(O)c(C(=O)O)c4)c3C)SC2=S)cc1 | 3.8 | 19.8 | 75.3 | 0.9 |  |
| Cc1cc(/C=C2\SC(=S)N(Cc3ccccc3)C2=O)c(C)n1-c1ccc(Cl)c(C(=O)O)c1 | 3.6 | 19.1 | 68.3 | 34.3 |  |
